From PubChem BioAssay
Shown are actives, neighbours in structure and some others; about 1.6% of the full set was active somewhere.
PLCg1 inh: PLC-gamma1 (human) inhibition, primary screen; P19174; purified PLC-gamma1, fluorogenic substrate, fluorescence; inhibition, % at 12.2 µM; hit rate 0.84% among 370,000; AID 720700
proCasp7 act: counter-screen: procaspase-7 (human) activation. P55210. recombinant procaspase-7, Ac-DEVD-pNA absorbance 405 nm; D23A/D198A/D206A triple mutant, cannot self-cleave; scale: DMSO 0, 5 µM enzyme 100. activation, % at 8.5 µM. hit rate 0.093% among 330,000. AID 463210;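 active = percent activation above the screen-wide mean plus 3 SD, cut at about 25% in these data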
Target sequence (P55210 whole entry D23A/D198A/D206A): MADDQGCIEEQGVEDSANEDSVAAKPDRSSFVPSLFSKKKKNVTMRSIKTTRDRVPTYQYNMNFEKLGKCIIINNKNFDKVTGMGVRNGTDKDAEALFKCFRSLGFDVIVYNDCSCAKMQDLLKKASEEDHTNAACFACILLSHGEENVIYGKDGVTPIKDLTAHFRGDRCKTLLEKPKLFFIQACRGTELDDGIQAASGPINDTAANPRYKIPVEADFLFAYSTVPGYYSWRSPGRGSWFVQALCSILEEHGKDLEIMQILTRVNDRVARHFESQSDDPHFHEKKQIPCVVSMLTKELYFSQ
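signal = Epi-absorbance of released pNA at 405 nm, two timepoints | assay system = Uncleavable procaspase-7 mutant enzyme | reagent = Ac-DEVD-pNA substrate, 400 µM as added | times = 1 h enzyme–compound preincubation and 2 h substrate reaction, both 25 °C | benchmarks = low DMSO alone, high DMSO plus 5 µM PC-7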
proCasp3 act: procaspase-3 (human) activation. P42574. recombinant procaspase-3 D3A, Ac-DEVD-pNA absorbance 405 nm. activation, % at 8.5 µM. hit rate 0.11% among 330,000. AID 463141;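 active = activation above the mean of all tested compounds plus 3 SD, cut at about 21% in these data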
Target sequence (P42574 whole entry D9A/D28A/D175A): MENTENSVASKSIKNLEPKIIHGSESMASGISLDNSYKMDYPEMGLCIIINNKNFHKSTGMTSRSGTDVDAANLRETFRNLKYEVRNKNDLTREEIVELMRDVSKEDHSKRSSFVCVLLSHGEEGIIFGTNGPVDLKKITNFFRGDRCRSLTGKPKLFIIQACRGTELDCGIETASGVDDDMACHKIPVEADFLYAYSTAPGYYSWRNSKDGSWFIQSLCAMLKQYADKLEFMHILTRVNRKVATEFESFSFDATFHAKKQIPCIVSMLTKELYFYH
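Assay system – Procaspase-3 D3A mutant, all three cleavage aspartates alanine · Controls – DMSO-only low control, 5 µM PC-3 D3A high control · Schedule – 1 h compound preincubation, 2 h substrate hydrolysis at 25 °C · Signal – 405 nm absorbance of p-nitroaniline, reads at 0 and 120 min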
PLCb3 inh: blocks human PLC-beta3 enzyme activity. hit rate 0.18% among 370,000. inhibition, % at 12.2 µM. Purified PLC-beta3, fluorogenic substrate, fluorescence; in the data active = inhibition above about 11%
sPLA2-III inh: Blocks human group III sPLA2 activity. hit rate 0.56% among 370,000. inhibition, % at 12.2 µM. AID 743126. Q9NZ20. QFRET BODIPY PC-A2 liposome hydrolysis, fluorescence;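 active = inhibition above mean plus 3 SD of compounds lying within the high and low control bounds, cut at about 19% in these data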
PLCg1 ctr: inhibits human PLC-gamma1 in PLC-beta3 counter-screen. shares compounds with PLCg1 inh. purified PLC-gamma1, fluorogenic substrate, fluorescence. inhibition, % at 12.3 µM. hit rate 3.1% among 3,300. AID 743258
PLCb3 confirm: human PLC-beta3 inhibition, confirmation; hit rate 1% among 3,300; shares compounds with PLCg1 inh; inhibition, % at 12.3 µM; purified PLC-beta3, fluorogenic substrate fluorescence; in the data active = inhibition above about 11%
A number is an active result; n = inactive; x = no result shown. Rule as the data show it, unless noted: active = inhibition above about 9.5%; inactive = the rest.

SMILES	PLCg1 inh	proCasp7 act	proCasp3 act	PLCb3 inh	sPLA2-III inh	PLCg1 ctr	PLCb3 confirm
C=CCN1C(=O)C(=O)N(Cc2nc3ccccc3s2)C1=O	n	n	n	n	n	x	x
COc1ccc(CNC(=O)CCC(=O)Nc2nnc(CC(C)C)s2)cc1	12	n	n	n	n	n	n
Clc1cc(Cl)c2nc(N3CCCCC3)sc2c1	9.9	n	n	n	n	n	n
COc1ccc(CNC(=O)C2=CC(c3ccc(C)cc3)=NS(=O)(=O)N2C)cc1	n	n	n	n	n	x	x
O=C(Nc1ccc(Br)cc1)C1CCCN1S(=O)(=O)c1cccs1 (stereo unspecified)	9.8	n	n	n	n	n	n
O=C(c1ccccc1)N1CCN=C1SCc1ccc([N+](=O)[O-])cc1	9.6	n	n	n	n	n	n
Brc1ccc(C2NCCS2)cc1 (stereo unspecified)	n	n	n	n	n	x	x
COc1cccc(/C=N/NC(=S)Nc2cccc(S(=O)(=O)N(C)C)c2)c1	n	n	n	n	n	x	x
Cc1ccccc1NC(=O)c1cc(S(=O)(=O)c2ccccc2)ccc1Cl	n	n	n	n	n	x	x
COc1ccc(NC(=O)c2cc(C3CCCCN3C(=O)c3cc(F)ccc3C)on2)c(C)c1 (stereo unspecified)	9.7	x	x	n	n	n	n
Cc1cc2[nH]cnc2c([N+](=O)[O-])c1C	n	n	n	n	n	x	x
O=C(Nc1ccc2c(c1)OCO2)c1cccc(S(=O)(=O)N2CCCC2)c1	n	n	n	11	n	n	n
C[C@@H]1Cn2cnc(C(=O)N[C@@H](C)c3ccccc3)c2C(=O)N1	n	x	x	n	n	x	x
Cc1cccc(-n2[nH]c3c4c(ccc3c2=O)C(=O)c2ccccc2C4=O)c1	n	n	n	n	n	x	x
Cc1cc(C(=O)CSc2n[nH]c(-c3ccccc3F)n2)c(C)n1Cc1cccs1	10	n	n	n	n	n	n
Cc1ccc(-n2nc3ccc(N)cc3n2)cc1	n	n	n	n	n	x	x
NS(=O)(=O)c1ccc(N/N=C/c2ccc(O)cc2O)c([N+](=O)[O-])c1	10	n	n	n	n	12	13
O=C(c1ccco1)N1CCN(C(=O)c2cnn(-c3ccc(Cl)cc3)c2C2CCNCC2)CC1	n	n	n	n	n	x	x
COCCCNC(=O)c1cc2cc(Br)ccc2oc1=O	n	n	n	n	n	x	x
CN1C(=O)[C@@]2(O[C@H]3[C@H]4C=C[C@@H]([C@H]5C(=O)N(Cc6ccccc6)C(=O)[C@@H]45)N3C3=C2C(=O)CC3)c2ccccc21	n	x	x	14	n	n	n
CCn1c2ccccc2c2cc(NC(=O)CSc3nnc(-c4cccc(F)c4)o3)ccc21	13	n	n	n	n	n	n
COc1ccccc1C(=O)Nc1ccc(C)cc1C(=O)c1ccccc1	9.7	n	n	n	n	n	n
O=C1OCCN1C(=O)[C@H]1[C@H](c2ccc(F)cc2)C(c2cccc(Cl)c2)=NN1c1ccccc1	n	n	n	n	n	x	x
CC(/C=C/c1cccc([N+](=O)[O-])c1)=N\NC(=O)c1ccncc1	13	n	n	n	n	n	n
Cc1ccccc1C(=O)N1CCC(C(=O)N2CCN(Cc3ccc4c(c3)OCO4)CC2)CC1	12	n	n	n	n	n	n
SMILES	PLCg1 inh	proCasp7 act	proCasp3 act	PLCb3 inh	sPLA2-III inh	PLCg1 ctr	PLCb3 confirm
CCC12CN3CC(CC)(CN(C1)C3c1ccc([N+](=O)[O-])o1)C2=O (stereo unspecified)	11	n	n	n	n	n	n
C[C@@H]1CN([C@@H](C)CO)C(=O)CCCn2nncc2CO[C@@H]1CN(C)C(=O)Nc1ccc(C(F)(F)F)cc1	n	x	x	n	n	x	x
CN(C)c1ccc(C(=O)N2CCC2(C)C(=O)O)cc1 (stereo unspecified)	n	x	x	n	n	x	x
c1ccc2cc(Cn3ccc4ccc(-c5ccc6ccn(Cc7ccc8ccccc8c7)c6c5)cc43)ccc2c1	n	x	x	n	n	x	x
C/C(=N\N=C(/N)SC1CC(=O)N(c2ccc(Cl)cc2)C1=O)c1cccs1 (stereo unspecified)	9.9	n	n	n	n	n	n
O=C(Nc1ccc(C(F)(F)F)cc1[N+](=O)[O-])O[C@H]1[C@H](Cc2ccccc2)NS(=O)(=O)[C@H]2C[C@@H]3C=C[C@]12O3	12	n	n	n	n	n	n
Nc1cccc(-c2cccc3nncn23)c1	n	x	x	n	n	x	x
C[C@H]1CN([C@@H](C)CO)C(=O)CCCn2nncc2CO[C@H]1CN(C)C(=O)Nc1ccc2c(c1)OCO2	n	x	x	n	n	x	x
Oc1ccc(C[C@H]2CN([C@@H](Cc3cccc(O)c3)CN3CCC[C@@H]3CN3C(=S)NC[C@@H]3Cc3ccccc3)C(=S)N2CC2CCCCC2)cc1	10.0	x	x	n	n	n	n
NC(c1csc(NC(=O)Nc2cccc(Cl)c2)n1)C1CCCCC1 (stereo unspecified)	n	x	x	n	n	x	x
CN(CCNC(=O)C1CCN(S(=O)(=O)c2cnc[nH]2)CC1)Cc1ccccc1	12	n	n	n	n	n	n
C=CCNc1nc(Nc2ccc([N+](=O)[O-])cc2)nc(OCC)n1	n	n	n	n	n	x	x
COC(=O)c1ccc(NC(=O)CN2CCN(c3ccccn3)CC2)cc1	9.9	n	n	n	n	n	n
Cc1noc(C)c1NC(=O)NC(c1ccccc1)c1ccccc1	10	n	n	n	n	n	n
COC1CCN(C(=O)c2ccc(OC3CCN(Cc4ccccn4)CC3)cc2)CC1	10	n	n	n	n	n	n
Cc1ccc(N(CC(N)=O)C2SC(=O)N(Cc3ccccc3)C2=O)cc1 (stereo unspecified)	9.6	n	n	n	n	n	n
CCOC(=O)c1cnn(-c2nc(C)cc(C)n2)c1N	10.1	n	n	n	n	n	n
O=C(c1ccc(CS(=O)Cc2ccc(Cl)cc2)o1)N1CCN(c2ccc(F)cc2)CC1 (stereo unspecified)	9.5	n	n	n	n	n	n
Cc1cccc(NC(=O)c2cc(S(=O)(=O)c3ccccc3)ccc2Cl)c1	11	n	n	n	n	n	n
CSc1nnc(NC(=O)c2cccc(S(=O)(=O)N3CCOCC3)c2)s1	n	n	n	n	n	x	x
CCN(CC)c1nc(N)c([N+](=O)[O-])c(NCCO)n1	10.3	n	n	n	n	n	n
O=C(c1ccc([N+](=O)[O-])o1)N1CCN(c2nc3c(F)cc(F)cc3s2)CC1	15	n	n	n	n	n	n
CCNC(=O)CCc1nc(-c2ccc(C(C)C)cc2)no1	n	x	x	n	n	x	x
O=C(c1cccs1)N1CCC(N2CCN(c3ccccc3)CC2)CC1	n	n	n	n	n	x	x
CC(=O)c1ccc(N2CCN(C(=O)c3ccc(Br)cc3)CC2)c(F)c1	n	n	n	12.2	n	n	n
